# ChEMBL document CHEMBL1158044, “Bioactive depsides and anthocyanins from jaboticaba (Myrciaria cauliflora)” (J Nat Prod, 2006)
# What was measured:
# [1] = Antiradical activity assessed as DPPH radical scavenging activity; format: physicochemical
# In short: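 DPPH radical scavenging done per an earlier method with 400 µM DPPH. Tested on extracts, fractions and pure compounds, with gallic acid as positive control. IC50 reported.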
# [2] = Inhibition of IL8 production in human SAE cells at 100 uM; format: functional; parameters: Activity: scale not given: the % may be the effect or the level left
# In short: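 Confluent human small airway epithelial cells (passages 4-8, 5% CO2, 37 °C) given compound at 100 µM without smoke extract. IL-8 in supernatant measured by ELISA after 24 h. Significance by two-sided Student's t-test at the 5% level.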
# [3] = Inhibition of IL8 production in cigarette smoke extract treated human SAE cells at 100 uM; format: functional; parameters: scale not given: the % may be the effect or the level left
# In short: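 Primary human small airway epithelial cells, confluent, passages 4-8, kept in 5% CO2 at 37 °C. CSE made by drawing smoke of one unfiltered 2R1 reference cigarette through 25 mL DPBS, set to pH 7.4, filtered and diluted to 5% in growth medium. Compound (100 µM) added 30 min before 5% CSE. After 24 h, supernatant IL-8 read by ELISA. Two-sided Student's t-test, 5% level.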
# HT-29 = assay: Cytotoxicity against human HT-29 cells after 72 hrs; format: functional, cell-based; conditions: HT-29, 72 h
# In short: (§1)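 Colon cancer cells (10 000) seeded in DMEM with 10% FBS. After 24 h, treated with 1, 5, 10, 30, 50 and 70 µM compound for 72 h in DMEM with 1% FBS. Cells washed with PBS, trypsinized and counted on a Coulter Counter. IC50 derived. EGCG and Polyphenon E served as positive controls.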
# [4] = Cytotoxicity against human HCT 116 cells after 72 hrs; format: functional, cell-based; conditions: HCT-116, 72 h; in short: as §1
# SW480 = assay: Cytotoxicity against human SW480 cells after 72 hrs; format: functional, cell-based; conditions: SW480, 72 h; in short: as §1
Compound,IC50 [1],"inhibition at 100 µM ([2]; Homo sapiens, SAE)",Activity [3],IC50 (HT-29),IC50 [4],IC50 (SW480),Activity [2]
COC(=O)Cc1c(O)cc(O)cc1OC(=O)c1ccc(O)c(O)c1 [JABOTICABIN],51.4 µM,81.3%,47.3%,65 µM,,,
OC[C@H]1O[C@@H](Oc2cc3c(O)cc(O)cc3[o+]c2-c2cc(O)c(O)c(O)c2)[C@H](O)[C@@H](O)[C@@H]1O,,,96%,,12 µM,20 µM,
O=C(O)Cc1c(O)cc(O)cc1OC(=O)c1ccc(O)c(O)c1,61.8 µM,,70.3%,,30 µM,,74.9%
OC[C@H]1O[C@@H](Oc2cc3c(O)cc(O)cc3[o+]c2-c2ccc(O)c(O)c2)[C@H](O)[C@@H](O)[C@@H]1O [KUROMANIN],,,36.4%,100 µM,100 µM,100 µM,65.3%
